VIM-2 inhibitor: VIM-2 metallo-beta-lactamase inhibitors, primary screen, biochemical, epi-absorbance readout, Pseudomonas aeruginosa enzyme | purified VIM-2, nitrocefin hydrolysis, epi-absorbance fluorescence | inhibition, % at 5.6 µM | hit rate 0.89% among 290,000 | AID 1527, 2009;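 active = inhibition above the mean of all tested compounds plus 3 SD, cutoff set per screening run, cut at about 7.5% in these data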;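 also: red hydrolysis product quenches plate fluorescence so inhibitors raise well fluorescence; 0% = enzyme with DMSO and 100% = DMSO without enzyme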
IMP-1 inh: IMP-1 metallo-beta-lactamase inhibitors, primary screen, biochemical, epi-absorbance readout, Pseudomonas aeruginosa enzyme. metallo-beta-lactamase IMP-1 (Pseudomonas aeruginosa). purified IMP-1, nitrocefin hydrolysis, epi-absorbance fluorescence. inhibition, % at 5.6 µM. hit rate 0.45% among 290,000. AID 1556, 2009;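 active = inhibition above the mean plus 3 SD of all compounds in the same screening run, cut at about 4.5% in these data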;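 also: 0% = IMP-1 with DMSO and 100% = DMSO wells lacking enzyme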
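System: Purified IMP-1 | Read-out basis: Percent enzyme inhibition | Controls: IMP-1 with DMSO as 0%, enzyme-free DMSO as 100% | Replicates: One well per compound | Doses: 5.6 µM nominal single concentration | Detection: Epi-absorbance fluorescence, 480 nm excitation, 530 nm emission | Incubation: 25 °C, 15 min preincubation, 25 min reaction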
core dimer inh: inhibitors of HCV core protein dimerization, primary screen, biochemical, TR-FRET, high-throughput; inhibition, % at 5 µM; TR-FRET GST/Flag-core106 dimerization, 1536-well; hit rate 0.33% among 300,000; AID 1899, 2009;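 active = inhibition above the mean of all tested compounds plus 3 SD, set per screening campaign, cut at about 45% in these data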
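System: GST/Flag-tagged HCV core106 proteins. Incubation: compound-protein-antibody incubation 4 h at 22.5 °C. Technique: HTRF with 340 nm excitation, 617/671 nm emission. Medium: KF-containing HEPES buffer, pH 7.45, DTT, CHAPS, BSA. Read-out: inhibition (%) from 671 over 617 nm ratio. Also added: Eu(K)-anti-GST 90 ng/mL plus XL665-anti-Flag 1 µg/mL.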
DNA FID counter: compounds displacing fluorescent DNA intercalator, primary screen, artefact control for HCV NS3 helicase inhibitor project, biochemical, FID fluorescence. DNA fluorescent intercalator displacement. inhibition, % at 7.9 µM. hit rate 0.17% among 290,000. AID 1845, 2009; in the data active = inhibition above about 37%;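 also: 0% = vehicle and 100% = reference compound; higher means more ethidium bromide displaced from hairpin DNA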
* = called active by the depositor; nt = no result given. Shown are actives, neighbours in structure and some others; about 1.6% of the full set was active somewhere.

SMILES	VIM-2 inhibitor	IMP-1 inh	core dimer inh	DNA FID counter
Cn1cccc1CC(=O)N/N=C/c1cc([N+](=O)[O-])ccc1Cl	-3	-1	48*	0
COC(=O)CCN(C1CCCCC1)S(=O)(=O)c1ccc(S(=O)(=O)NC2CCCCC2)cc1	-3	-3	3	-39
COc1ccc2c(c1)c(=O)oc1cc3occ(C(C)(C)C)c3cc12	1	22*	2	1
COc1ccc2oc(=O)c(/C(C)=N/Nc3nc(-c4cc(C)ccc4C)cs3)cc2c1	-1	-3	56*	1
COC(=O)Cc1csc(NCc2ccccc2)n1	-2	-2	5	-10
CCOC(=O)C1=C(C)Nc2sc(C(=O)c3ccc(F)cc3)c(N)c2C1c1ccc(C(=O)OC)cc1 (configuration not stated)	7	-3	6	-14
CC(=O)Nc1ccc(NC(=O)CSc2nc3nc(-c4cccs4)cc(C(F)(F)F)c3c(=O)[nH]2)cc1	-2	-3	13	-1
CCN(CC)C(=O)CN1C(=O)/C(=C/c2ccccc2)SC1=S	-1	-2	-1	-5
O=C(C[n+]1cc(-c2ccc(Cl)cc2)n2c1CCCCC2)c1ccccc1	-3	-2	-4	10
O=C(CSc1nnc(NC(=O)c2ccc3c(c2)OCO3)s1)NCc1ccco1	1	-4	4	0
COc1ccc(-c2cc(C(F)(F)F)c3c(n2)sc2c(O)cc(=O)[nH]c23)c(OC)c1	-1	-3	48*	-14
O=C1c2ccccc2C(=O)N1OCc1c(F)cccc1Cl	-2	-2	3	2
CCOC(=O)C1CCN(S(=O)(=O)c2ccc3[nH]c4c(c3c2)CCCC4)CC1	8.1*	1	9	-29
O=C(COc1ccc2c3c(c(=O)oc2c1)CCC3)N1CCN(c2ccccc2)CC1	11*	-3	6	-40
O=C1/C(=C/C=C/c2ccco2)SC(=S)N1NS(=O)(=O)c1ccccc1	1	-2	65*	1
CCn1c(SCC(=O)Nc2ccc3c(c2)c2ccccc2n3CC)nnc1-c1ccco1	1	1	65*	-29
Cc1ccc(Oc2ncccc2/C=N/OCc2ccc(Cl)c(Cl)c2)cc1	0	4.7*	-9	-3
CC(=O)Nc1ccccc1-c1ccc(C)o1	-1	-3	-6	-2
CCCCNC(=O)CSc1cc(=O)n(C)c2ccccc12	0	6.1*	4	-9
COc1ccc(OC)c(NC(=O)COC(=O)c2c3c(nc4ccccc24)CCCC3)c1	-2	-5	7	-26
O=C(N/N=C/c1coc2ccccc2c1=O)c1cc(O)cc(O)c1	0	-1	nt	1
Cc1ccc2[nH]c(=O)c3cc(C(=O)NCC4CCCO4)sc3c2c1 (configuration not stated)	-1	-2	-2	-1
O=C(Nc1ccc(Cl)c([N+](=O)[O-])c1)c1ccncc1	-2	-2	5	5
CN(C)c1ccc(-c2ccc3c(=O)c4ccccc4n(C)c3c2)cn1	12*	1	-82	0
CC(C)S(=O)(=O)C1=NSC2=NC(=O)/C(=C\c3ccc(-c4cccc(C(=O)O)c4)o3)C(=N)N21	-4	-4	nt	-14
SMILES	VIM-2 inhibitor	IMP-1 inh	core dimer inh	DNA FID counter
Oc1ccc(Br)cc1CNc1cccc2cccnc12	1	1	11	-1
Cc1ccc(SCCNS(=O)(=O)c2ccc3c(c2)OCCO3)cc1	-6	-6	8	-10
Nc1nc(/C=C/c2ccc(F)cc2)nc(-c2ccccc2O)n1	1	1	-1	3
Cc1ccc(C(C)C)c(OCC(=O)NNC2=CC(=O)CC(C)(C)C2)c1	-2	-1	3	-33
COc1ccc(/C=C/C(=O)OCC(=O)c2c(N)n(C)c(=O)n(C)c2=O)cc1	-2	-2	1	1
CCn1c(C)c(C(C)=O)c(N2CCN(c3ccccc3)CC2)nc1=S	2	6.6*	-3	0
Clc1ccc(CSc2nnc(Cn3cnc4ccccc43)o2)cc1	1	-6	2	-24
COc1ccc(C2=NN(c3nc(-c4ccccc4)c(CC(=O)O)s3)C(c3ccco3)C2)cc1 (configuration not stated)	-2	0	87*	-26
c1ccc(-c2ccc3c(c2)c2c4n3CCN=C4CCC2)cc1	-1	5.3*	-1	12
CC(=O)c1c(O)cc(=O)n(-c2ccccc2)c1-c1ccc(Cl)cc1	0	-1	-3	6
CC(=O)Nc1ccc2cc3ccc(NC(C)=O)cc3nc2c1	8.4*	3	-43	56*
Cc1sccc1C1C(C#N)=C(N)SC(N)=C1C#N	-1	-2	60*	-4
CC(=O)N1CCN(c2ccc(NC(=O)C(c3ccccc3)c3ccccc3)cc2)CC1	-2	-3	2	-32
CC1(O)C(=O)C=C2C=C(c3ccc(C#N)cc3)OC=C2C1=O (configuration not stated)	nt	nt	55*	nt
COc1ccccc1N1CCN(C(=O)c2cc3c(=O)n4cccc(C)c4nc3s2)CC1	10*	0	6	-22
O=C1C2C(C(=O)N1/N=C/c1cc(Br)cc([N+](=O)[O-])c1O)C1C=CC2C12CC2 (configuration not stated)	-4	7.0*	-3	-1
Cc1c(NC(=O)COC(=O)c2cc3c4ccccc4n(C)c3s2)c(=O)n(-c2ccccc2)n1C	3	4.8*	17	1
N=c1n(CCN2CCCC2)c2ccccc2n1CC(O)c1ccc(Cl)c(Cl)c1 (configuration not stated)	7	1	-2	48*
CN(C)CCNC(=O)c1sc2nc(-c3ccccc3)cc(C(F)(F)F)c2c1N	12*	-1	-11	19
CCOc1ccc(C2=Nn3c(nnc3-c3ccco3)SC2)cc1	2	-3	2	-8
CC(C)CC(C(=O)Nc1oc(-c2ccccc2)c(-c2ccccc2)c1C#N)N1C(=O)c2ccccc2C1=O (configuration not stated)	-5	-1	76*	-15
Nc1nc(-c2ccc3c(c2)OCCO3)c(CC(=O)O)s1	2	9.9*	nt	-13
Cc1cc(SCC(=O)NC(=O)NCc2ccco2)nc2c(C)cccc12	-1	-2	48*	-7
CC(C)n1c(=S)[nH]c2scc(-c3cccs3)c2c1=O	-3	4	65*	-12
COc1ccc(NC(=O)COC(=O)C2CCCCC2)c([N+](=O)[O-])c1	-3	-3	-6	-4
SMILES	VIM-2 inhibitor	IMP-1 inh	core dimer inh	DNA FID counter
CCc1nc(Nc2cccc(O)c2)c2oc3ccccc3c2n1	0	-5	nt	-16
Nc1nnc(SCC(=O)NC2CCCCCCC2)s1	nt	nt	2	nt
CC(Oc1ccc(Br)cc1)C(=O)N1CCC(C(N)=O)CC1 (configuration not stated)	-2	-2	-3	-2
COc1ccc2c(c1)CCC1=C2NC(=S)NC1c1ccc(N(C)C)cc1 (configuration not stated)	-6	-3	18	2
CC(=O)N1N=C(c2ccc(C)cc2)CC1c1ccco1 (configuration not stated)	4	-1	-1	-18
CCC(C(=O)Nc1ccncc1)c1ccccc1 (configuration not stated)	-2	-4	-2	0
Cc1nnc(SCC(=O)Nc2sccc2C#N)s1	1	0	33	-5

Screening results from PubChem.
